Series [1] in a line: MRT infinity in Sprague-Dawley rat at 2 mg/kg, iv measured upto 1440 mins by LC-MS/MS analysis. It counts as ADME, organism-based. The note with it: in vivo.
Series [2] is described as follows: Clearance in Sprague-Dawley rat at 10 mg/kg, IG measured upto 1440 mins by LC-MS/MS analysis. In kind it is ADME, organism-based. To be noted: in vivo, po.
Series [3] relates to Mus musculus. In words: Antidepressant activity in reserpine-induced ICR mouse model assessed as decrease in number of dejection at 10 to 20 mg/kg pretreated with reserpine for 3 days followed by compound addition on day 4 to 10 by open field test. It counts as functional, organism-based. The note with it: dose 10-20 mg/kg, time 6.0 day. The gist of the method:
(§1)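 Body weight was recorded daily. OFT: 5 min session scoring distance, speed, rearing and dejection. FST and TST: 6 min, with immobility scored over the last 4 min. Mean ± SD, n = 6; one-way ANOVA and t-test.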

Series [4] deals with Mus musculus. As to the kind of experiment: Antidepressant activity in chronic unpredictable mild stress ICR mouse model assessed as increase in total distance traveled at 10 to 20 mg/kg administered for 2 weeks by open field test. In kind it is functional, organism-based. The note with it: dose 10-20 mg/kg. The procedure, abridged: (§2)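 ICR mice received CUMS for 4 weeks: 11 stressors given randomly twice daily, 42 days in total. OFT: 5 min session scoring distance, speed, rearing and dejection. FST/TST: 6 min, with immobility scored over the last 4 min. Sucrose preference test was also run. Mean ± SD, n = 6.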

The subject of series [5] is PC-12. In words: Neurocytoprotective activity against CORT-induced damage in rat PC-12 cells at 0.5 to 4 uM measured after 24 hrs by MTT assay. To be noted: dose 0.5-4 µM. In kind it is functional, cell-based. The gist of the method:
(§3)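 PC12 cells seeded at 5 × 10^4 cells/mL for 24 h. Medium was then replaced with compound (0.5–4.0 μM) plus 500 μM CORT (DMSO <1%) for 24 h. Viability was measured by MTT relative to the CORT model group.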
Background: Tetrazolium dyes change colour on reduction, which living cells bring about.

Series [6] is described as follows: Toxicity in mouse assessed as toxic effect on kidney at 10 to 20 mg/kg by H and E staining based assay. In kind it is organism-based. The note with it: in vivo, dose 10-20 mg/kg. The procedure, abridged:
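Mice given compound at 10 or 20 mg/kg, with fluoxetine 20 mg/kg as comparator. Paraffin tissue sections of 4 μm were cut. Staining: hematoxylin 5 min, 75% HCl-ethanol differentiation 30 s, eosin 2 min. Organs (liver, kidney, lung, heart, spleen) examined at ×400; hippocampus (CA1, CA3, DG) at ×200.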

The subject of series [7] is Mus musculus. In words: Antidepressant activity in chronic unpredictable mild stress ICR mouse model assessed as reduction in depression-like behavior at 10 mg/kg administered for 2 weeks by open field test. In kind it is functional, organism-based. The gist of the method: as §2
Series [8] deals with PC-12. In words: Neurocytoprotective activity against CORT-induced damage in rat PC-12 cells at 0.5 uM measured after 24 hrs by MTT assay. In kind it is functional, cell-based. The procedure, abridged: as §3
Series [9] is filed under the species Danio rerio. In words: Antidepressant activity in reserpine-induced zebrafish AB depression model assessed as fast travel at 0.1 to 1 uM pretreated for 40 mins with reserpine followed by compound addition and measured for 7 days by open field test. It counts as functional, organism-based. The note with it: dose 0.1-1 µM, time 7.0 day. The gist of the method: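 Zebrafish were exposed to 10 mg/L reserpine for 40 min. Compound (0.1, 0.5, 1 μM) or fluoxetine (1 μM) was given 24 h later for 7 days. Fish kept at 28.5 °C on a 14 h light/10 h dark cycle. Open-field and novel tank tests were video-tracked for distance, velocity, immobility and time in the top. Mean ± SD, n = 6.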

The subject of series [10] is Mus musculus. As to the kind of experiment: Antidepressant activity in reserpine-induced ICR mouse model assessed as reduction in immobility time at 10 to 20 mg/kg pretreated with reserpine for 3 days followed by compound addition on day 4 to 10 by forced swimming test. In kind it is functional, organism-based. The note with it: dose 10-20 mg/kg, time 6.0 day. The gist of the method:
as §1

A word on the MRT inf: it is a mean duration of stay, worked out from the concentration-time curve. A word on the CL/F: it is clearance divided by bioavailability, as obtained after extravascular dosing.

The source made the active and inactive calls. The calls are words filed in the database; no cut-off is given here.

As to `O=C1c2ccccc2-c2nccc3cc(OCCCCCN4CCN(c5ccccc5F)CC4)cc1c23`, in series [1], the MRT inf was determined as 4.19 h. In addition, in series [2], the CL/F is 346 mL/min/kg. Further, the outcome in series [3], in series [4], in series [5], in series [7], in series [8] and in series [9] was Active. Further, in series [10], the outcome was Active. Besides, the Activity entry in series [6] was “Non-Toxic”.
